Compounds with a hit are over-represented: about 1.1% of the library has one in this group of screens.
GSK3 alpha inh – inhibitors of human GSK-3 alpha kinase; P49840; hit rate 0.1% among 320,000; AID 2650; inhibition, % at 10 µM; ADP-Glo luminescence, 60 min;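 active = more than half of replicates show inhibition above 20%; inconclusive = some but at most half of replicates above 20% inhibition; inactive = no replicate shows inhibition above 20%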;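 note: GST-tagged GSK-3 alpha with peptide substrate and 25 µM ATP; 0% = DMSO neutral wells and 100% = GW8510 positive control wells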
SR-BI DiI-HDL act – SR-BI HDL lipid transfer activation | CHO ldlA[mSR-BI] cells, DiI-HDL uptake fluorescence, 3 h; 100 = double the neutral-control signal | activation, % at 12.5 µM | hit rate 0.096% among 320,000;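 active = mean replicate activation of at least 60% and every replicate at or above 60%; inconclusive = mean or all-replicate condition met, but not both; inactive = mean below 60% and not all replicates reaching 60%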;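 note: 0% = median plate neutral-control signal and 100% = twice that signal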
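Material – SR-BI-overexpressing, LDLR-lacking CHO cells · Medium – BSA-supplemented, HEPES-buffered Ham's F12, pH 7.4 · Doses – single concentration · Times – compound with DiI-HDL co-incubation, 3 h at 37 °C · Measured by – bottom-read fluorescence, 550/595 nm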
GSK3B inh – human GSK3beta kinase inhibition | hit rate 0.038% among 300,000 | GST-GSK3beta kinase, ADP-Glo luminescence, 60 min; active compounds read low | P49841 | activity score (negative = inhibition), % at 10 µM | AID 2097;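 active = more than half of replicate wells score below -50%, meaning over 50% inhibition versus plate controls; inconclusive = some replicates but at most half score below -50%; inactive = no replicate scores below -50%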;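 note: 0% = median DMSO wells and -100% = median GW8510 positive control wells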
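Assay system: GST-tagged human GSK3beta kinase, cell-free; Input: 1.6 ng GSK3beta; Medium: Tris/MgCl2 kinase buffer; Timing: 60 min enzyme reaction, room temperature; Signal: ADP-Glo luminescence quantifying ADP generated by kinase; Evaluation: score relative to plate controls; Benchmarks: DMSO neutral wells and GW8510 at 20 µM as positive.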
CDK5 p35 inh – CDK5/p35 (human) kinase inhibition | Q00535+Q15078 | Recombinant CDK5/p35, ADP-Glo luminescence, 60 min | inhibition, % at 10 µM | hit rate 0.01% among 330,000 | AID 488839;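 active = highest replicate inhibition of at least 50% and at least 75% of replicates reaching 50%; inconclusive = only one of the two criteria met; inactive = both criteria failed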;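 note: plate controls were DMSO neutral control for no effect and GW8510 at 10 µM for full effect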
Target sequence (Q00535 whole entry, looked up): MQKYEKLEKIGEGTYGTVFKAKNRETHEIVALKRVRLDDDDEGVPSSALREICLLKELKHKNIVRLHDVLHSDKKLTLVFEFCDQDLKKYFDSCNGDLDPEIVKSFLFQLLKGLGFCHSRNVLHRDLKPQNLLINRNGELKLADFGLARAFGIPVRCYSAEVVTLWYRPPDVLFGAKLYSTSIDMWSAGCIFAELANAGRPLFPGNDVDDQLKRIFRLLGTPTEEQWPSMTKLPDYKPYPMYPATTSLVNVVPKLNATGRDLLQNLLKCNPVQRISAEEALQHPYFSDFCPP
Target sequence (Q15078 whole entry, looked up): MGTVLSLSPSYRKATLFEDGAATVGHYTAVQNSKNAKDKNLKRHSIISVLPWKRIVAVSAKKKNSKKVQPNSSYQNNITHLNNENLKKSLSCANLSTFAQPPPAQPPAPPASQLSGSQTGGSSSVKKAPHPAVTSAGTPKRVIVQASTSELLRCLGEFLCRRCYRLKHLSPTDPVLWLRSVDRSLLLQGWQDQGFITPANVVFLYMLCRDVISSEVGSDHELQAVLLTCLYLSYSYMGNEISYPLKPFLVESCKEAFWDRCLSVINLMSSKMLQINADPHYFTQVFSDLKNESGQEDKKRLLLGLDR
SR-BI HDL uptake – blocks mouse SR-BI lipid uptake from DiI-HDL; hit rate 0.96% among 320,000; inhibition, % at 12.5 µM; Q61009; ldlA[mSR-BI] CHO cells, DiI-HDL uptake fluorescence, 3 h;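 active = mean replicate inhibition of at least 70% and a set share of replicates each scoring 70 or more; inconclusive = meets just one of the two criteria; inactive = fails both criteria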;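 note: 0% = median of neutral control wells and 100% = median of positive control wells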
DiI quench – counter-screen for SR-BI lipid transfer inhibitors: DiI fluorescence quenchers; shares compounds with SR-BI HDL uptake; cell-free DiI-HDL fluorescence quenching, 30 min; AC50, µM (highest dose often 35 µM), without a hit: at the top dose activity change, negative = quenching; hit rate 20% among 470;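 active = quenching, a falling signal, with AC50 below a set limit tied to the top valid dose, actives reach about 32 µM in these data; inconclusive = no clear call, values can overlap the other calls; inactive = rising signal, and the rest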
Active calls of the source: *.

Screening CCOC(=O)c1c(C)n(-c2ccc(C)cc2)c2c(CC(C)=O)c(Br)c(OC)c(O)c12 returned GSK3 alpha inh 0, SR-BI DiI-HDL act -73, GSK3B inh 11, CDK5 p35 inh 0, SR-BI HDL uptake 73* and DiI quench 0%.
COc1ccc([C@H]2/C=C\CN(S(=O)(=O)c3ccc(C)cc3)[C@@H](C)C(=O)N2Cc2ccc(F)cc2)cc1 was read as GSK3 alpha inh 1, SR-BI DiI-HDL act -51, GSK3B inh 3, CDK5 p35 inh -1, SR-BI HDL uptake 51 and DiI quench -2%.
Cc1ccc(S(=O)(=O)N2CCC(C(=O)NNC(=O)c3cccnc3)CC2)cc1 was read as GSK3 alpha inh -1, SR-BI DiI-HDL act 4, GSK3B inh -2, CDK5 p35 inh 2, SR-BI HDL uptake -4 and DiI quench -1%.
For CN(Cc1cc(Cl)cc(Cl)c1O)Cc1c(O)ccc2ccccc12 the results were SR-BI DiI-HDL act -103, CDK5 p35 inh 0, SR-BI HDL uptake 103* and DiI quench 1.9µM*.
Screening O=C(NCC1CCCO1)c1ccc2c(c1)N(Cc1ccc(F)cc1Cl)C(=O)CS2 (configuration not stated) returned GSK3 alpha inh -4, SR-BI DiI-HDL act 2, GSK3B inh 0, SR-BI HDL uptake -2 and DiI quench -2%.
Screening O=C(NCN1C(=O)C2C3C=CC(C3)C2C1=O)OC1CCCCC1 (configuration not stated) returned GSK3 alpha inh -1, SR-BI DiI-HDL act -83, GSK3B inh 1, CDK5 p35 inh 2, SR-BI HDL uptake 83* and DiI quench -3%.
CCc1cc(CNC(=O)C2CCC(=O)N(CCc3cccc(F)c3)C2)on1 (configuration not stated) was read as SR-BI DiI-HDL act 6, GSK3B inh 0, CDK5 p35 inh 1, SR-BI HDL uptake -6 and DiI quench -1%.
For COc1ccc([C@H]2/C=C\CN(S(=O)(=O)c3cccc4cccnc34)[C@@H](C)C(=O)N2Cc2ccc(F)cc2)cc1 the results were GSK3 alpha inh -3, SR-BI DiI-HDL act -6, GSK3B inh 0, CDK5 p35 inh 0, SR-BI HDL uptake 6 and DiI quench -3%.
For CC1CN(C2CCN(S(=O)(=O)c3ccc(F)cc3)CC2)CC(C)O1 (configuration not stated) the results were GSK3 alpha inh -2, SR-BI DiI-HDL act 6, GSK3B inh 2, CDK5 p35 inh -1 and SR-BI HDL uptake -6.
O=C(NNC(=O)c1ccccc1O)c1ccc(S(=O)(=O)Nc2ccccc2)cc1 was read as GSK3 alpha inh 0, SR-BI DiI-HDL act -113, GSK3B inh 2, CDK5 p35 inh 2, SR-BI HDL uptake 113* and DiI quench 0.4µM*.
Screening Cc1ccc(N2CC(C(=O)Nc3nnc(SCC(N)=O)s3)CC2=O)cc1 (configuration not stated) returned GSK3 alpha inh -1, SR-BI DiI-HDL act 8, GSK3B inh 4, CDK5 p35 inh 2 and SR-BI HDL uptake -8.
Screening Cc1cc(C(=O)Nc2sc3c(c2C#N)CCCCC3)cs1 returned GSK3 alpha inh 3, SR-BI DiI-HDL act -79, GSK3B inh -6, CDK5 p35 inh -13 and SR-BI HDL uptake 79*.
`CC(Sc1ccccc1)C(=O)NNC(=O)c1ccncc1` (configuration not stated) gave GSK3 alpha inh 1, SR-BI DiI-HDL act 19, GSK3B inh -5, CDK5 p35 inh 0 and SR-BI HDL uptake -19.
`CCCN1CNC(=S)N(CC2CCCO2)C1` (configuration not stated) gave GSK3 alpha inh -5, SR-BI DiI-HDL act 19, GSK3B inh -5, CDK5 p35 inh -1 and SR-BI HDL uptake -19.
Screening CC(C)C(=O)Nc1nc(-c2ccc3c(c2)CCN3C(=O)C2CC2)cs1 returned GSK3 alpha inh 2, SR-BI DiI-HDL act -89, CDK5 p35 inh 1, SR-BI HDL uptake 89* and DiI quench -8%.
CCOC(=O)C1(Cc2ccccc2Cl)CCN(Cc2csc(C(C)=O)c2)CC1 was read as GSK3 alpha inh -3, SR-BI DiI-HDL act -13, GSK3B inh -1, CDK5 p35 inh -1 and SR-BI HDL uptake 13.
COC(=O)C1=C(CS(=O)(=O)c2ccccc2)NC(=O)NC1c1ccc(OC)c(OC)c1 (configuration not stated) was read as GSK3 alpha inh -2, SR-BI DiI-HDL act 7, GSK3B inh -1, CDK5 p35 inh 0 and SR-BI HDL uptake -7.
CC(C)=CC(=O)OCC(=O)Nc1cc(C)cc(C)c1 was read as GSK3 alpha inh 0, SR-BI DiI-HDL act -16, GSK3B inh -2, CDK5 p35 inh -1 and SR-BI HDL uptake 16.
Screening CCN(CC)C(=O)c1cccc(NC(=O)c2cc(C3CC3)nc3c2cnn3C(C)C)c1 returned GSK3 alpha inh -1, SR-BI DiI-HDL act -78, CDK5 p35 inh 1, SR-BI HDL uptake 78* and DiI quench 6%.
Screening CC(=O)Nc1cc(NC(C)=O)cc(C(=O)OCC(=O)N(c2ccccc2)C2CCS(=O)(=O)C2)c1 (configuration not stated) returned GSK3 alpha inh 4, SR-BI DiI-HDL act 12, CDK5 p35 inh 0, SR-BI HDL uptake -12 and DiI quench -3%.
`Nc1nc(CN2CCN(c3ccccc3)CC2)nc(Nc2ccc(Cl)cc2)n1` gave SR-BI DiI-HDL act -13, GSK3B inh 3, CDK5 p35 inh -1 and SR-BI HDL uptake 13.
For COc1cc2c(cc1NC(=S)NC(=O)c1c(OC)cccc1OC)oc1ccccc12 the results were GSK3 alpha inh -1, SR-BI DiI-HDL act -15, GSK3B inh 0, CDK5 p35 inh 1 and SR-BI HDL uptake 15.
For CC(=O)N1CCN(c2ccc(NC(=O)c3ccc4ccccc4c3)cc2)CC1 the results were GSK3 alpha inh 0, SR-BI DiI-HDL act -38, GSK3B inh -1, CDK5 p35 inh 1 and SR-BI HDL uptake 38.
For NC(=S)N/N=C/c1ccccc1O the results were GSK3 alpha inh -1, GSK3B inh 0 and CDK5 p35 inh 12.
For N#Cc1ccc(-c2ccc(F)cc2)nc1SCC(=O)Nc1sc2c(c1C#N)CCC2 the results were GSK3 alpha inh 13, SR-BI DiI-HDL act -78, GSK3B inh -3, CDK5 p35 inh 1 and SR-BI HDL uptake 78*.
Screening O=C(CN1CCN(CC(=O)Nc2ccc3c(c2)OC2(CCCCC2)O3)CC1)Nc1cccc(F)c1 returned SR-BI DiI-HDL act -68, CDK5 p35 inh 0, SR-BI HDL uptake 68 and DiI quench -10%.
For COC(=O)c1cnc(Oc2ccc(NC(=O)NC(=O)c3c(OC)cccc3OC)cc2)cc1C(F)(F)F the results were GSK3 alpha inh 0, SR-BI DiI-HDL act -71, GSK3B inh 5, CDK5 p35 inh 2, SR-BI HDL uptake inconclusive and DiI quench 1%.

Source: PubChem BioAssay (Broad Institute)
